From ChEMBL document CHEMBL1146380, “Synthesis, antimicrobial activity, and QSAR studies of furan-3-carboxamides” (2007)
In brackets after ≈: the same amount, converted by molar mass. Activity calls are given as the source filed them. The rule behind the calls is not given here.

Experiments:
[1] = system: Candida albicans; assay: Antimicrobial activity against Candida albicans ATCC 44373 by broth microdilution method; type: functional
In short: (§1)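 Yeasts grown on potato dextrose agar. Inoculum was standardized by McFarland turbidity as for bacteria, into RPMI 1640 broth (M27-A2). DMSO-dissolved compound was tested in twofold dilutions from 320 to 1.25 at 35 °C for 24 h, in duplicate. MIC was the lowest concentration completely inhibiting visible growth. Fungicidal concentration was read by subculturing 20 µL from clear wells on Sabouraud dextrose agar at 35 °C.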

[2] = system: Candida dubliniensis; assay: Antimicrobial activity against Candida dubliniensis CBS 7987 by broth microdilution method; type: functional; in short: as §1
[3] = system: Nakaseomyces glabratus; assay: Antimicrobial activity against Candida glabrata […] by broth microdilution method; type: functional; in short: as §1
[4] = system: Cryptococcus deneoformans; assay: Antimicrobial activity against Cryptococcus neoformans var.neoformans serotype D ATCC 28952 by broth microdilution method; type: functional
In short: (§2)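 Organism grown on potato dextrose agar, with turbidity-standardized inoculum in RPMI 1640 broth (M27-A2). DMSO-dissolved compound was tested in twofold dilutions from 320 to 1.25 at 35 °C, incubated up to 72 h, in duplicate. MIC was the lowest concentration with no visible growth. Cidal concentration was read by subculturing 20 µL from clear wells on Sabouraud dextrose agar, incubated for the same period.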

[5] = system: Saccharomyces cerevisiae; assay: Antimicrobial activity against Saccharomyces cerevisiae ATCC 2601 by broth microdilution method; type: functional; in short: as §2
[6] = system: Staphylococcus aureus; assay: Antimicrobial activity against Staphylococcus aureus ATCC 25923 by broth microdilution method; type: functional
In short: (§3)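 Bacteria grown overnight on Mueller–Hinton agar. Colonies were suspended in saline to McFarland turbidity (about 10^8 cfu/mL), diluted 1:100 in saline, then 1:20 in Mueller–Hinton broth, giving 5 · 10^4 cfu/mL per well. DMSO-dissolved compound was tested in twofold dilutions from 320 to 1.25 at 35 °C for 24 h. MIC was the lowest concentration with no visible turbidity (M7-A4). Bactericidal concentration was read by subculturing clear wells on Mueller–Hinton agar.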

[7] = system: Klebsiella pneumoniae; assay: Antimicrobial activity against Klebsiella pneumoniae ATCC 1003 by broth microdilution method; type: functional; in short: as §3
[8] = system: Escherichia coli; assay: Antimicrobial activity against Escherichia coli ATCC 25922 by broth microdilution method; type: functional; in short: as §3
[9] = (§4) Antimicrobial activity against Salmonella setubal ATCC 19196 by broth microdilution method; type: functional, Salmonella enterica subsp. enterica serovar Setubal; details: Salmonella enterica; in short: as §3
[10] = system: Salmonella enterica subsp. enterica serovar Setubal; assay: as §4; type: functional; in short: as §3
[11] = system: Prototheca zopfii; assay: Antimicrobial activity against Prototheca zopfii by broth microdilution method; type: functional; in short: as §2
[12] = system: Pseudomonas aeruginosa; assay: Antimicrobial activity against Pseudomonas aeruginosa ATCC 27853 by broth microdilution method; type: functional; in short: as §3
[13] = system: Rhizopus arrhizus; assay: Antimicrobial activity against Rhizopus oryzae isolate by broth microdilution method; type: functional
[14] = system: Sporothrix schenckii; assay: Antimicrobial activity against Sporothrix schenckii ATCC 1146 by broth microdilution method; type: functional
[15] = system: Fusarium solani; assay: Antimicrobial activity against Fusarium solani isolate by broth microdilution method; type: functional
[16] = system: Aspergillus fumigatus; assay: Antimicrobial activity against Aspergillus fumigatus isolate by broth microdilution method; type: functional
[17] = system: Aspergillus flavus; assay: Antimicrobial activity against Aspergillus flavus isolate by broth microdilution method; type: functional
[18] = system: Aspergillus niger; assay: Antimicrobial activity against Aspergillus niger isolate by broth microdilution method; type: functional
[19] = system: Aspergillus terreus; assay: Antimicrobial activity against Aspergillus terreus isolate by broth microdilution method; type: functional
[20] = system: Scedosporium boydii; assay: Antimicrobial activity against Pseudallescheria boydii isolate by broth microdilution method; type: functional

| SMILES | MFC [1] [µg/mL] | MIC [1] [µg/mL] | MFC [2] [µg/mL] | MIC [2] [µg/mL] | MIC [3] [µg/mL] | MFC [4] [µg/mL] | MIC [4] [µg/mL] | MFC [5] [µg/mL] | MIC [6] [µg/mL] | MIC [7] [µg/mL] | Activity [8] | MIC [8] [µg/mL] | MIC [9] [µg/mL] | Activity [10] | MIC [11] [µg/mL] | MIC [12] [µg/mL] | MIC [13] [µg/mL] | MIC [14] [µg/mL] | MIC [15] [µg/mL] | Activity [17] | other results |
| --- | --- | --- | --- | --- | --- | --- | --- | --- | --- | --- | --- | --- | --- | --- | --- | --- | --- | --- | --- | --- | --- |
| O=C(Nc1nc[nH]n1)c1ccoc1 | 80 (≈ 449 µM) | 80 (≈ 449 µM) | 80 (≈ 449 µM) | 40 (≈ 225 µM) | 80 (≈ 449 µM) | 80 (≈ 449 µM) | 20 (≈ 112 µM) | 320 (≈ 1800 µM) | 160 (≈ 898 µM) | 320 (≈ 1800 µM) | inactive | 320 (≈ 1800 µM) | 320 (≈ 1800 µM) | inactive | 160 (≈ 898 µM) | 160 (≈ 898 µM) | 320 (≈ 1800 µM) | 160 (≈ 898 µM) | 320 (≈ 1800 µM) | inactive | MFC [3]: 80 µg/mL (≈ 449 µM); MIC [5]: 160 µg/mL (≈ 898 µM); MBC ([6]; read-out: MFC): 160 µg/mL (≈ 898 µM); MBC ([7]; read-out: MFC): 320 µg/mL (≈ 1800 µM); MFC [11]: 160 µg/mL (≈ 898 µM); MBC [12]: 320 µg/mL (≈ 1800 µM); Activity [13]: inactive; MFC [14]: 320 µg/mL (≈ 1800 µM); Activity [15]: inactive; Activity [16]: inactive; MIC [16]: 320 µg/mL (≈ 1800 µM); MIC [18]: 320 µg/mL (≈ 1800 µM); Activity [19]: inactive; MFC [20]: 320 µg/mL (≈ 1800 µM); MIC [20]: 320 µg/mL (≈ 1800 µM) |
| Cc1ccc(S(=O)(=O)NNC(=O)c2ccoc2)cc1 |  |  |  |  |  | 320 (≈ 1140 µM) | 320 (≈ 1140 µM) | 320 (≈ 1140 µM) | 320 (≈ 1140 µM) | 320 (≈ 1140 µM) | inactive | 320 (≈ 1140 µM) | 320 (≈ 1140 µM) | inactive | 320 (≈ 1140 µM) | 160 (≈ 571 µM) | 320 (≈ 1140 µM) | 160 (≈ 571 µM) | 320 (≈ 1140 µM) | inactive | Activity [1]: inactive; Activity [2]: inactive; Activity [3]: inactive; MIC [5]: 160 µg/mL (≈ 571 µM); Activity [6]: inactive; Activity [7]: inactive; Activity [11]: inactive; MBC [12]: 320 µg/mL (≈ 1140 µM); Activity [13]: inactive; Activity [14]: inactive; Activity [15]: inactive; MFC [16]: 320 µg/mL (≈ 1140 µM); MIC [16]: 320 µg/mL (≈ 1140 µM); MIC [17]: 320 µg/mL (≈ 1140 µM); Activity [18]: inactive; Activity [19]: inactive; MIC [19]: 320 µg/mL (≈ 1140 µM); MFC [20]: 160 µg/mL (≈ 571 µM); MIC [20]: 160 µg/mL (≈ 571 µM) |
| O=C(NNc1c(F)c(F)c(F)c(F)c1F)c1ccoc1 | 320 (≈ 1100 µM) | 320 (≈ 1100 µM) | 320 (≈ 1100 µM) | 160 (≈ 548 µM) | 320 (≈ 1100 µM) | 320 (≈ 1100 µM) | 320 (≈ 1100 µM) |  | 320 (≈ 1100 µM) | 320 (≈ 1100 µM) | inactive | 320 (≈ 1100 µM) | 320 (≈ 1100 µM) | inactive | 80 (≈ 274 µM) | 320 (≈ 1100 µM) | 320 (≈ 1100 µM) | 320 (≈ 1100 µM) | 80 (≈ 274 µM) | inactive | Activity [3]: inactive; Activity [5]: inactive; Activity [6]: inactive; Activity [7]: inactive; MFC [11]: 320 µg/mL (≈ 1100 µM); Activity [12]: inactive; MFC [13]: 320 µg/mL (≈ 1100 µM); MFC [14]: 320 µg/mL (≈ 1100 µM); MFC [15]: 80 µg/mL (≈ 274 µM); Activity [16]: inactive; MFC [18]: 320 µg/mL (≈ 1100 µM); MIC [18]: 320 µg/mL (≈ 1100 µM); MFC [19]: 320 µg/mL (≈ 1100 µM); MIC [19]: 320 µg/mL (≈ 1100 µM); Activity [20]: inactive |
